The text below walks through data of ChEMBL document CHEMBL3865799, “Synthesis of a series of novel dihydroartemisinin monomers and dimers containing chalcone as a linker and their anticancer activity” (Eur J Med Chem, 2016).

One data set concerns HL-60. Briefly: Induction of apoptosis in human HL60 cells assessed as morphological alterations after 24 hrs by hoechst 33258 staining-based microscopic analysis. The class given is functional, cell-based. The method in brief:
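HL-60 cells at 0.5 × 10^6/ml were treated for 24 h with […] compound in DMSO vehicle (<0.2%). Cells were fixed in cold acetic acid:methanol (1:3) for 1 h on ice, spread on slides and air-dried overnight. Slides were stained with Hoechst 33258 for 30 min, mounted in glycerol:PBS and viewed by fluorescence microscopy at 20×. Morphology was checked by phase contrast. One of three experiments shown.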

Data set [1] can be described thus: Cytotoxicity against human MIAPaCa2 cells assessed as cell growth inhibition at 0.5 uM after 48 hrs by MTT assay. Type of data set: functional. To be noted: MIA PaCa-2, 48 h, read-out: GI. The method in brief: (§1)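 Adherent lines at 70–75% confluence, grown at 37 °C in 5% CO2 with 10% FCS. Exposed 48 h to compound in DMSO (vehicle <0.2% v/v). MTT dye added 3 h before termination; formazan dissolved in DMSO, OD 570 nm with 620 nm reference. Growth inhibition expressed as % of untreated; IC50 taken from the dose series.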
(In general: Tetrazolium dyes change colour on reduction, which living cells bring about.)

A short description of data set [2]: Cytotoxicity against human LS180 cells assessed as cell growth inhibition at 0.5 uM after 48 hrs by MTT assay. The class given is functional. To be noted: LS180, 48 h, read-out: GI. The method in brief:
as §1

A short description of data set [3]: Lipophilicity, log P of the compound. The class given is physicochemical. To be noted: octanol/water.
Data set [4] can be described thus: Cell cycle arrest in human HL60 cells assessed as accumulation at subG0 phase at 1 uM after 24 hrs by propidium iodide-DNA fluorescence based FACS analysis (reference value: 5 %). The class given is functional. To be noted: HL-60. The method in brief:
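HL-60 cells seeded at 0.5 × 10^6 cells/ml, exposed 24 h to compound (DMSO vehicle, <0.2% v/v). Pelleted at 400×g, PBS-washed, fixed in 70% ethanol at 4 °C overnight. RNase A treatment at 37 °C for 1.30 h, then propidium iodide staining for 20 min. Flow cytometry on 10,000 events, FL2-A vs FL2-W; subG0 (apoptotic) and phase populations gated.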
On the technique in general: Flow cytometry measures light scatter and fluorescence of single cells or particles in a stream.

As usually defined, the logP is a log measure of how a compound divides between an organic and an aqueous phase. On to `C[C@H]1[C@@H](OCCOc2ccc(/C=C/C(=O)c3ccc(O)cc3)cc2)O[C@@H]2O[C@@]3(C)CC[C@H]4[C@H](C)CC[C@@H]1[C@@]24OO3`, for which the Activity entry in the data set on HL-60 is “Dose-dependent effect”. Further, the inhibition of growth at 0.5 µM is 6.2% in data set [1] and 32.2% in data set [2]. This compound showed a lipophilicity (logP) in data set [3] of 6.33.
`C[C@H]1[C@@H](OCCOc2cccc(C(=O)/C=C/c3ccc(O)cc3)c2)O[C@@H]2O[C@@]3(C)CC[C@H]4[C@H](C)CC[C@@H]1[C@@]24OO3`: the Activity result in the data set on HL-60 is “Dose-dependent effect”; in data set [4], 65%. The inhibition of growth at 0.5 µM in data set [1] turned out to be 12.7%; in data set [2], 21.7%. In addition, the logP in data set [3] came to 6.33.
